Assay outcomes deposited in PubChem BioAssay by several laboratories.
A selection: hits, their analogues and other compounds. The true share with any hit is near 4.4%.
m5-HT2A agonist – activates the mouse 5-HT2A serotonin receptor. P35363. CHO-K1 mHTR2A beta-arrestin complementation, luminescence; percent of 30 µM serotonin response. activation, % at 7.6 µM. actives 0.66% (n = 360,000). AID 624169;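 active means activation above a run cutoff, the mean activation of all tested compounds plus 3 SD, cut at about 14% in these data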
MsrA inhibitor – bovine MsrA inhibition; purified bovine MsrA, absorbance read-out; AID 651718; inhibition, % at 15.5 µM; actives 0.75% (n = 360,000); in the data active means inhibition above about 4.5%
AHR activator – human AHR activation; AHR-responsive luciferase reporter cells, luminescence; activation, % at 5 µM; actives 2.5% (n = 320,000); in the data active means activation above about 47%
Target sequence (P35869 whole entry, looked up): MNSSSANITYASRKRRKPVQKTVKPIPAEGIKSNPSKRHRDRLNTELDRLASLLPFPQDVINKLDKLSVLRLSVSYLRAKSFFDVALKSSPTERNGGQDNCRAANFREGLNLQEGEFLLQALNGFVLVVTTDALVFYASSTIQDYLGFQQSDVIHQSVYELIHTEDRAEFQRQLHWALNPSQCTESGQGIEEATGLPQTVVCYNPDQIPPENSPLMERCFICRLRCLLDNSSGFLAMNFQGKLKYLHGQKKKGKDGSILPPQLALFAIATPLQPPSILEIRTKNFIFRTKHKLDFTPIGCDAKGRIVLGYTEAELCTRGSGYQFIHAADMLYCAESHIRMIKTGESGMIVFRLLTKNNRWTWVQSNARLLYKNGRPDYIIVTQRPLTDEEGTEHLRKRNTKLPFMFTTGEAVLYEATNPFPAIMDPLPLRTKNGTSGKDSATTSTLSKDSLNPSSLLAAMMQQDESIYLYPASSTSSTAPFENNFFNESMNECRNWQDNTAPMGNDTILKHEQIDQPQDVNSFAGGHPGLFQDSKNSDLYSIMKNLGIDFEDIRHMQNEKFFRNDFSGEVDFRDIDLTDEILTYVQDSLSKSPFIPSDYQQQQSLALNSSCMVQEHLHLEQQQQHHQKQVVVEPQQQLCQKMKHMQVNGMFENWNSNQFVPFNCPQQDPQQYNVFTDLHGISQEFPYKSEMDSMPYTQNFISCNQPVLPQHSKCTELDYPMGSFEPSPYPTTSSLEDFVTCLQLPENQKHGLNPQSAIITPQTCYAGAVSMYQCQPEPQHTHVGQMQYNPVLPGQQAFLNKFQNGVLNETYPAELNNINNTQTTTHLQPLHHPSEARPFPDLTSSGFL
bovine MsrA act – activators of bovine methionine sulfoxide reductase A | purified bovine MsrA, absorbance read-out | activation, % at 10.6 µM | actives 0.3% (n = 360,000); in the data active means activation above about 7.5%
TbMetRS inhib – blocks T. brucei methionyl-tRNA synthetase activity | purified T. brucei MetRS, ATP depletion, Kinase-Glo luminescence | inhibition, % at 11.9 µM | actives 0.4% (n = 360,000) | AID 624268;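 active means inhibition above a per-plate cutoff of the control wells' mean inhibition plus 3 SD, cut at about 5.5% in these data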
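Measured by: Kinase-Glo luciferase luminescence reporting remaining unconsumed ATP. Material: purified T. brucei MetRS enzyme. Doses: 11.9 µM compound single dose, 0.9% DMSO. Medium: HEPES buffer containing pyrophosphatase, BSA, spermine, DTT. Times: 15 min preincubation, 2 h reaction, all 25 °C. Reagent: methionine, ATP and bulk E. coli tRNA.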
AI-2 QS mod – modulates the Vibrio harveyi AI-2 quorum sensing system; actives 0.4% (n = 300,000); AID 2094; activity change, % at 7.5 µM; Vibrio harveyi JMH597 AI-2 luminescence/OD600 ratio, 9 h; stronger effect = lower value; strain lacks LuxN and CqsS sensors; 0 = neutral-control median; in the data active means activity change below about -75%, passing the limit was not always enough; inconclusive means no clear call, values can overlap the other calls;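 further: luminescence divided by OD600 gain over 9 h not by final OD600 alone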
JMH597 growth – retest: blocks Vibrio harveyi JMH597 growth | AID 2726 | OD600 absorbance, 9 h; lacks LuxN and CqsS sensors | growth inhibition, % at 7.5 µM | actives 1% (n = 750) | shares compounds with AI-2 QS mod;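 active means every replicate shows growth inhibition above 50%; inconclusive means at least half, but not all, replicates pass that cutoff; inactive means fewer than half of replicates pass it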
BB721 const-QS lum – retest counter-screen: lowers luminescence of constitutive-QS Vibrio harveyi BB721; 9 h; AID 2727; actives 95% (n = 750); inhibition, % at 7.5 µM; shares compounds with AI-2 QS mod;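 active means inhibition above about 80% in every replicate, not just on average, limit read from the data; inconclusive means at least half of replicates past the limit, but not all; inactive means fewer than half of replicates past the limit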
BB721 growth – retest: blocks Vibrio harveyi BB721 growth; shares compounds with AI-2 QS mod; OD600 absorbance, 9 h; growth inhibition, % at 7.5 µM; actives 3% (n = 750); AID 2728;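 active means every replicate shows growth inhibition above 50%; inconclusive means at least half but not all replicates above 50% inhibition; inactive means under half of replicates above 50% inhibition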
AI-2 QS JMH597 – Vibrio harveyi AI-2 signaling luminescence modulation – JMH597 strain, confirmation | AID 2736 | shares compounds with AI-2 QS mod | inhibition, % at 7.5 µM | actives 97% (n = 750) | Vibrio harveyi JMH597 AI-2 quorum sensing luminescence, 9 h; luxN and CqsS knockout, AI-2 only;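 active means every replicate shows more than 75% inhibition of signal versus neutral control wells; inconclusive means half to three quarters of replicates exceed 75% inhibition; inactive means fewer than half of replicates exceed 75% inhibition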
AHR act cf – confirmation of human aryl hydrocarbon receptor activators. shares compounds with AHR activator. activation, % at 9 µM. human cells, AHR-responsive luciferase reporter, luminescence. AID 2845. actives 87% (n = 2,300); in the data active means activation above about 49%;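 further: HepG2 hepatoma cells carrying a DRE-driven firefly luciferase reporter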
PXR act counter – activates human PXR in AHR activator counter-screen; shares compounds with AHR activator; cell-based PXR reporter, luciferase luminescence; activation, % at 11.6 µM; actives 88% (n = 2,300); AID 434939; in the data active means activation above about 11%;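 further: human hepatoma DPX-2 cells expressing full-length human PXR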
TbMetRS confirm – Trypanosoma brucei MetRS inhibition confirmed; shares compounds with TbMetRS inhib; T. brucei MetRS enzyme, luminescence (ATP depletion); inhibition, % at 11.9 µM; actives 93% (n = 1,400); in the data active means inhibition above about 7%
Jurkat tox – kills Jurkat cells in T. brucei MetRS counterscreen; shares compounds with TbMetRS inhib; Jurkat cells viability, ATP luminescence; inhibition, % at 8.3 µM; actives 12% (n = 1,400); in the data active means inhibition above about 15%
Tb MetRS inh FP – orthogonal test for Trypanosoma brucei MetRS inhibitors; shares compounds with TbMetRS inhib; purified T. brucei MetRS, fluorescence polarization; inhibition, % at 11.9 µM; actives 44% (n = 1,400); in the data active means inhibition above about 17%
Of the large screens only hits and unclear results are named; the others gave an inactive call (follow-up assays come after a bar, where shown).

Cc1cccc(NC2=C(NC(=O)c3ccccc3)C(=O)c3ccccc3C2=O)c1	AHR activator 105.7 | AHR act cf 103.5 | PXR act counter 123.6
COc1cc2cnc(-c3ccccc3)cc2cc1OC	AHR activator 113.9 (no result: AI-2 QS mod) | AHR act cf 122.2 | PXR act counter 14.3
Cc1occc1C(=O)N1CCC2(CCCN(Cc3ccc(F)c(F)c3)C2)C1 (stereo not drawn)	none
Oc1ccc(Br)cc1CNc1cnc2ccccc2c1	TbMetRS inhib 10.8, AI-2 QS mod -97.3 | JMH597 growth inactive | BB721 const-QS lum 99.4 | BB721 growth inactive | AI-2 QS JMH597 99.7 | TbMetRS confirm 15.4 | Jurkat tox 40.2 | Tb MetRS inh FP inactive
CCOc1ccccc1NC(=O)c1ccc(OCC)c([N+](=O)[O-])c1	none
CCOc1cc(S(=O)(=O)N2CCN(S(=O)(=O)CC)CC2)c(OCC)cc1-n1cnnn1	none
C/C(=N\Nc1ccc(C)c(Cl)c1)c1ccncc1	none
Cc1ccc(/C=C/C(=O)c2c(C)nc3ccccn23)cc1	none
COc1cccc(NC(=O)Cc2ccc3ccccc3c2)c1	AI-2 QS mod -84.3 | JMH597 growth inactive | BB721 const-QS lum 88.8 | BB721 growth inactive | AI-2 QS JMH597 92.2
[O-]/[N+](=C/c1cccnc1)c1ccc(Br)cc1	AHR activator 93 | AHR act cf 117 | PXR act counter 18
C/C(=N\NC(=O)c1ccc(C(=O)N/N=C(\C)c2ccco2)o1)c1ccco1	AHR activator 108 | AHR act cf inactive | PXR act counter inactive
O=C(OCC(=O)N1CCc2ccccc2C1)c1ccc(O)cc1	none (no result: AI-2 QS mod)
Cc1ccc(NC(=O)Cn2nnc3ccccc3c2=O)cc1C	AI-2 QS mod -93.2 | JMH597 growth inactive | BB721 const-QS lum 98.9 | BB721 growth inactive | AI-2 QS JMH597 99.3
COCC(=O)Nc1nnc(-c2cccs2)s1	AHR activator 81 | AHR act cf 94
CCn1cc(Br)c(C(=O)Nc2ccc(F)cc2F)n1	AHR activator 99 | AHR act cf 130 | PXR act counter 13
CC1CC(OC(=O)C2CCN(S(=O)(=O)c3ccc(F)cc3)CC2)C(=O)O1 (stereo not drawn)	none (no result: AHR activator, AI-2 QS mod)
COCc1[nH]nc2c1C(c1ccc(C)cc1)N(c1ccc(OC)cc1)C2=O (stereo not drawn)	none (no result: m5-HT2A agonist, AHR activator, bovine MsrA act, TbMetRS inhib, AI-2 QS mod)
CC(=O)Oc1ccc(Cn2c(C)c(C(=O)NCc3cccc(C(F)(F)F)c3)sc2=O)cc1	none (no result: AHR activator, AI-2 QS mod)
CCN=C1NC(c2ccccc2)C(C(=O)OC)=C(C)N1Cc1ccc(C(F)(F)F)cc1 (stereo not drawn)	none (no result: m5-HT2A agonist, AHR activator, bovine MsrA act, TbMetRS inhib, AI-2 QS mod)
COc1cccc(NC(=O)CN(C)C(=O)C(C)Sc2ccccc2)c1 (stereo not drawn)	none (no result: AHR activator, AI-2 QS mod)
COc1ccc2nc(NNC(=O)C3COc4ccccc4O3)sc2c1 (stereo not drawn)	AHR activator 117.5, AI-2 QS mod -85.4 | JMH597 growth inactive | BB721 const-QS lum 91.9 | BB721 growth inactive | AI-2 QS JMH597 94.9 | AHR act cf 75.8 | PXR act counter 29.6
Cc1ccn2c(C(=O)N/N=C/c3ccc(Cl)cc3)c(C)nc2c1	none (no result: AHR activator)
C[C@H]1COc2cc(NCCCN3CCOCC3)ccc2S(=O)(=O)N1	none (no result: m5-HT2A agonist, AHR activator, bovine MsrA act, TbMetRS inhib, AI-2 QS mod)
Nc1ccc(-c2nc3c(ccc4ccccc43)[nH]2)cc1	AHR activator 83 | AHR act cf 60 | PXR act counter inactive
CC1(C)Oc2ccc3ccc(=O)oc3c2/C(=C/Nc2ccccn2)C1=O	none
CC(C)(C)c1cc(OC(=O)c2ccccc2F)ccc1O	AI-2 QS mod -86 | JMH597 growth inactive | BB721 const-QS lum 97 | BB721 growth inactive | AI-2 QS JMH597 97
CC1=C(C(=O)OCC(C)C)C(c2cccc(F)c2)N2C(=O)C(C)SC2=N1 (stereo not drawn)	none
CCn1c2ccccc2c2cc(NC(=O)COc3ccccc3)ccc21	AHR activator 100 | AHR act cf 89 | PXR act counter 60
C=CCn1cc(/C=N/NC(=O)COc2cccc3cccnc23)c2ccccc21	AHR activator 82.1 | AHR act cf inactive | PXR act counter 38.3
O=C(Cn1c(=O)oc2cc(S(=O)(=O)NCc3ccccc3)ccc21)NCc1ccco1	AI-2 QS mod inconclusive | JMH597 growth inactive | BB721 const-QS lum 99.8 | BB721 growth inactive | AI-2 QS JMH597 99.9
Cc1ccc(S(=O)(=O)NN=C(c2ccccc2)c2cccs2)cc1	none (no result: AHR activator, AI-2 QS mod)
NNC(=O)c1[nH]c2ccccc2c1-c1ccccc1	AHR activator 94 | AHR act cf inactive | PXR act counter inactive
CC1CCCCN1C(=O)COC(=O)c1cc([N+](=O)[O-])ccc1N1CCOCC1 (stereo not drawn)	none
Cc1cc2c(c(=O)o1)[C@@]1(C(=O)Nc3ccccc31)C1=C(CCCC1=O)O2	none (no result: m5-HT2A agonist, AHR activator, bovine MsrA act, TbMetRS inhib, AI-2 QS mod)
Cc1ccc2c(c1)/C(=C/c1ccco1)C(=O)N2	AHR activator 115.6 | AHR act cf 99.2 | PXR act counter 22.9
COC(=O)c1cccc(NC(=O)Cn2nnc3ccccc32)c1	TbMetRS inhib 14.0, AI-2 QS mod -83.6 | JMH597 growth inactive | BB721 const-QS lum 89.5 | BB721 growth inactive | AI-2 QS JMH597 92.8 | TbMetRS confirm 26.7 | Jurkat tox inactive | Tb MetRS inh FP inactive
O=C(CCC(=O)N1CCOc2ccccc21)Nc1ccccc1Cl	none
Cc1cc(C)cc(NC(=O)COC(=O)c2n[nH]c3ccccc23)c1	AI-2 QS mod -89 | JMH597 growth inactive | BB721 const-QS lum 96 | BB721 growth inactive | AI-2 QS JMH597 96
Cc1ccc(S(=O)(=O)NCCc2nnc3ccc(SCC(=O)Nc4nc5ccccc5s4)nn23)cc1	none (no result: m5-HT2A agonist, MsrA inhibitor, bovine MsrA act, TbMetRS inhib)
Cc1csc(SCC(=O)Nc2ccc(Cl)cn2)n1	AHR activator 98.2 | AHR act cf 98.4
